Measured values taken from ChEMBL document CHEMBL1144760, “Oxygenated cembranoids from a Formosan soft coral Sinularia gibberosa” (J Nat Prod, 2008).
Activity calls are given as the source filed them. The rule behind the calls is not given here.

Columns and labels:
[1] = tested on: HepG2; assay: Cytotoxicity against human HepG2 cells by MTT assay; assay type: functional, cell-based
[2] = tested on: MCF7; assay: Cytotoxicity against human MCF7 cells by MTT assay; assay type: functional, cell-based
[3] = tested on: HepG2; assay: Cytotoxicity against human HepG2 cells at 20 ug/mL by MTT assay; assay type: functional; settings: read-out: GI
[4] = Cytotoxicity against human MDA-MB-23 cells by MTT assay; assay type: functional, cell-based
[5] = tested on: A549; assay: Cytotoxicity against human A549 cells by MTT assay; assay type: functional, cell-based
[6] = tested on: A549; assay: Cytotoxicity against human A549 cells at 20 ug/mL by MTT assay; assay type: functional; settings: read-out: GI
[7] = tested on: MCF7; assay: Cytotoxicity against human MCF7 cells at 20 ug/mL by MTT assay; assay type: functional; settings: read-out: GI
[8] = tested on: RAW264.7; assay: Inhibition of LPS-induced iNOS expression in mouse RAW264.7 cells at 10 uM by immunoblot analysis relative to control; assay type: functional
Summary of the method: (§1)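 Murine RAW 264.7 macrophages were grown in DMEM with 10% heat-inactivated FBS at 37 °C and 5% CO2. Test agent (10 µM) was added 5 min before LPS (0.01 µg/mL), followed by 16 h incubation. Lysates were cleared at 20000g, and equal protein was run on SDS-PAGE and PVDF. Blots used anti-iNOS or anti-COX-2 (1:1000, 180 min RT), ECL, and a β-actin reprobe. Densitometry was expressed relative to LPS-alone (100%), as mean ± SEM, n = 6.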

[9] = tested on: RAW264.7; assay: Inhibition of LPS-induced COX2 expression in mouse RAW264.7 cells at 10 uM by immunoblot analysis relative to control; assay type: functional; summary of the method: as §1
[10] = tested on: A549; assay: Cytotoxicity against human A549 cells at 0.5 ug/mL by MTT assay; assay type: functional; settings: read-out: GI
[11] = tested on: MCF7; assay: Cytotoxicity against human MCF7 cells at 0.5 ug/mL by MTT assay; assay type: functional; settings: read-out: GI
[12] = Cytotoxicity against human MDA-MB-23 cells at 0.5 ug/mL by MTT assay; assay type: functional; settings: read-out: GI
[13] = tested on: HepG2; assay: Cytotoxicity against human HepG2 cells at 0.5 ug/mL by MTT assay; assay type: functional; settings: read-out: GI

SMILES | IC50 [1] [mg/L] | IC50 [2] [mg/L] | inhibition of growth at 20 µg/mL [3] [%] | IC50 [4] [mg/L] | IC50 [5] [mg/L] | inhibition of growth at 20 µg/mL [6] [%] | inhibition of growth at 20 µg/mL [7] [%] | iNOS protein level (% of LPS control) at 10 µM [8] [%] | COX-2 protein level (% of LPS control) at 10 µM [9] [%] | Activity [8] | Activity [9] | inhibition of growth at 0.5 µg/mL [10] [%] | inhibition of growth at 0.5 µg/mL [11] [%] | inhibition of growth at 0.5 µg/mL [12] [%] | inhibition of growth at 0.5 µg/mL [13] [%]
C/C1=C/C=C(\C(C)C)CC/C(C)=C/C(O)C/C(C)=C/CC1 (stereo unspecified) [GIBBEROSENE G] | > 20 | > 20 | 23.3 | > 20 | > 20 | – | – | – | – | – | – | – | – | – | –
CC(=O)O[C@@H]1/C(C)=C/C[C@H](O)/C(C)=C/CC/C(C)=C\C=C(/C(C)C)[C@H]1OC(C)=O (relative stereo) [GIBBEROSENE E] | > 20 | > 20 | 31.3 | > 20 | > 20 | 25.8 | 21 | – | – | – | – | – | – | – | –
CC(=O)O[C@@H]1/C(C)=C/CC/C(C)=C/[C@H](O)C/C(C)=C\C=C(/C(C)C)[C@H]1OC(C)=O (relative stereo) [GIBBEROSENE F] | > 20 | > 20 | – | > 20 | > 20 | – | – | – | – | – | – | – | – | – | –
C/C1=C/C=C(\C(C)C)[C@@H](O)C[C@]2(C)O[C@@H]2CC/C(C)=C/CC1 | > 20 | > 20 | 45.5 | > 20 | > 20 | 27.2 | 33.4 | 76.2 | 54 | – | – | – | – | – | –
C/C1=C\CC[C@]2(C)O[C@H]2/C=C(\C(C)C)C[C@H](O)[C@]2(C)O[C@H]2CC1 (relative stereo) [GIBBEROSENE C] | > 20 | > 20 | – | > 20 | > 20 | – | – | – | – | – | – | – | – | – | –
CC(=O)O[C@H]1C/C(C(C)C)=C/C=C(/C)CC/C=C(\C)CC[C@@H]2O[C@@]12C (relative stereo) [GIBBEROSENE B] | > 20 | > 20 | 24 | > 20 | > 20 | – | 21.5 | – | – | inactive | inactive | – | – | – | –
COc1cccc2c1C(=O)c1c(O)c3c(c(O)c1C2=O)C[C@@](O)(C(=O)CO)C[C@@H]3O[C@H]1C[C@H](N)[C@H](O)[C@H](C)O1 [DOXORUBICIN] | – | – | – | – | – | – | – | – | – | – | – | 73.2 | 51.6 | 66.6 | 66.9
CC(=O)O[C@H]1C2=C(C(C)C)C=C(O2)[C@@H](C)CC/C=C(\C)CC[C@@H]2O[C@]21C (relative stereo) [GIBBEROSENE A] | > 20 | > 20 | < 20 | > 20 | > 20 | – | 41.3 | – | – | – | – | – | – | – | –
CC(=O)O[C@H]1/C=C(C(C)C)\C=C\[C@@](C)(O)CC/C=C(\C)CC[C@@H]2O[C@@]12C (relative stereo) [GIBBEROSENE D] | > 20 | > 20 | – | > 20 | > 20 | – | – | – | – | – | – | – | – | – | –
